Converted amounts (≈) assume the structure as drawn.
Key:
Cryptococcus neoformans = test: Antimicrobial activity against Cryptococcus neoformans TIMM 1855 by broth microdilution method; type: functional
Method in brief: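 NCCLS broth microdilution MIC determination at 35 °C for Cryptococcus neoformans.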

Nakaseomyces glabratus = test: Antimicrobial activity against Candida glabrata ATCC 90030 by broth microdilution method; type: functional
Method in brief: (§1)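 MICs were determined by NCCLS-guideline broth microdilution in RPMI1640 medium at 35 °C against Candida strains.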

Aspergillus fumigatus [1] = test: Antimicrobial activity against Aspergillus fumigatus SANK 10569 by broth microdilution method; type: functional
Method in brief: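 Broth microdilution following NCCLS guidelines. Aspergillus strains incubated at 30 °C in RPMI1640 medium. The MIC was read as the endpoint.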

Candida albicans [2] = test: Antimicrobial activity against Candida albicans ATCC 64550 by broth microdilution method; type: functional; method in brief: as §1
Aspergillus fumigatus [3] = test: Antimicrobial activity against Aspergillus fumigatus ATCC 26430 by broth microdilution method
Candida tropicalis = test: Antimicrobial activity against Candida tropicalis ATCC 750 by broth microdilution method; type: functional; method in brief: as §1
Aspergillus flavus = test: Antimicrobial activity against Aspergillus flavus SANK 18497 by broth microdilution method
Candida albicans [4] = test: Antimicrobial activity against Candida albicans SANK 51486 by broth microdilution method; type: functional; method in brief: as §1
Candida parapsilosis = test: Antimicrobial activity against Candida parapsilosis ATCC 90018 by broth microdilution method; type: functional; conditions: Lodderomyces parapsilosis; method in brief: as §1
Pichia kudriavzevii = test: Antimicrobial activity against Candida krusei ATCC 6258 by broth microdilution method; type: functional; method in brief: as §1
Candida albicans [5] = test: Antimicrobial activity against Candida albicans TIMM 3164 by broth microdilution method; type: functional; method in brief: as §1
Candida albicans [6] = test: Antimicrobial activity against Candida albicans ATCC 24433 by broth microdilution method; type: functional; method in brief: as §1
Candida albicans [7] = test: Antimicrobial activity against Candida albicans 427 infected ddY mouse assessed as survival rate at 20 mg/kg, po administered after 1 hr, 4 hrs, 24 hrs of infection; type: functional
Method in brief: (§2)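 ddY mice (n = 10) infected systemically by intravenous injection of C. albicans 427, 5.5 × 10⁶ CFU/mouse. Treatment 20 mg/kg/administration, given 1, 4 and 24 h after infection, orally or ip as per line. Survival recorded 21 days after administration.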

Mus musculus = test: Toxicity in ddY mouse at 500 mg/kg, po once daily for 4 days; conditions: in vivo, 96 h
Candida albicans [8] = test: Antimicrobial activity against Candida albicans 427 infected ddY mouse assessed as survival at 20 mg/kg, po administered after 1 hr, 4 hrs, 24 hrs of infection; type: functional; method in brief: as §2
Candida albicans [9] = test: Antimicrobial activity against Candida albicans 427 infected ddY mouse assessed as survival at 20 mg/kg, ip administered after 1 hr, 4 hrs, 24 hrs of infection; type: functional; conditions: route intraperitoneal; method in brief: as §2

SMILES	MIC (Cryptococcus neoformans)	MIC (Nakaseomyces glabratus)	MIC (Aspergillus fumigatus [1])	MIC (Candida albicans [2])	MIC (Aspergillus fumigatus [3])	MIC (Candida tropicalis)	MIC (Aspergillus flavus)	MIC (Candida albicans [4])	MIC (Candida parapsilosis)	MIC (Pichia kudriavzevii)	MIC (Candida albicans [5])	MIC (Candida albicans [6])	Activity (Candida albicans [7])	Activity (Mus musculus)	Survival (Candida albicans [8])	Survival (Candida albicans [9])
C[C@@H](C[C@H]1CO[C@H](/C=C/C=C/C=C/c2ccc(C(F)(F)F)cc2)OC1)[C@](O)(Cn1cncn1)c1ccc(F)cc1F.O=C(O)C(=O)O	0.125 µg/mL	2 µg/mL	0.5 µg/mL	0.5 µg/mL	0.5 µg/mL	0.25 µg/mL	1 µg/mL	0.031 µg/mL	0.125 µg/mL	0.25 µg/mL	0.125 µg/mL	0.125 µg/mL				
C[C@@H](C[C@H]1CO[C@H](/C=C/c2ccc(C(F)(F)F)cc2)OC1)[C@](O)(Cn1cncn1)c1ccc(F)cc1F.O=C(O)C(=O)O	0.016 µg/mL	1 µg/mL	0.25 µg/mL	1 µg/mL	0.25 µg/mL	0.125 µg/mL	0.5 µg/mL	≤ 0.008 µg/mL	0.031 µg/mL	0.063 µg/mL	0.016 µg/mL	0.031 µg/mL				
OC(Cn1cncn1)(Cn1cncn1)c1ccc(F)cc1F [FLUCONAZOLE]	> 4 µg/mL	> 4 µg/mL	> 4 µg/mL	> 4 µg/mL	> 4 µg/mL	2 µg/mL (≈ 6.53 µM)	> 4 µg/mL	0.25 µg/mL (≈ 0.816 µM)	0.5 µg/mL (≈ 1.63 µM)	> 4 µg/mL	> 4 µg/mL	0.5 µg/mL (≈ 1.63 µM)	60%			
C[C@@H](S[C@H]1CO[C@H](/C=C/C=C/C=C/c2ccc(C(F)(F)F)cc2)OC1)[C@](O)(Cn1cncn1)c1ccc(F)cc1F.O=C(O)C(=O)O	0.5 µg/mL	> 4 µg/mL	2 µg/mL	> 4 µg/mL	2 µg/mL	2 µg/mL	4 µg/mL	0.031 µg/mL	0.25 µg/mL	1 µg/mL	1 µg/mL	0.25 µg/mL				
C[C@@H](C[C@H]1CO[C@H](c2ccc(C(F)(F)F)cc2)OC1)[C@](O)(Cn1cncn1)c1ccc(F)cc1F.O=C(O)C(=O)O	0.031 µg/mL	1 µg/mL	0.25 µg/mL	0.5 µg/mL	0.25 µg/mL	0.125 µg/mL	1 µg/mL	≤ 0.008 µg/mL	0.016 µg/mL	0.125 µg/mL	0.016 µg/mL	0.016 µg/mL				
CCC(C)n1ncn(-c2ccc(N3CCN(c4ccc(OCC5COC(Cn6cncn6)(c6ccc(Cl)cc6Cl)O5)cc4)CC3)cc2)c1=O (centres undefined) [ITRACONAZOLE]	0.25 µg/mL (≈ 0.354 µM)	1 µg/mL (≈ 1.42 µM)	0.25 µg/mL (≈ 0.354 µM)	1 µg/mL (≈ 1.42 µM)	0.25 µg/mL (≈ 0.354 µM)	0.5 µg/mL (≈ 0.709 µM)	0.5 µg/mL (≈ 0.709 µM)	0.031 µg/mL (≈ 0.0439 µM)	0.125 µg/mL (≈ 0.177 µM)	0.5 µg/mL (≈ 0.709 µM)	0.25 µg/mL (≈ 0.354 µM)	0.125 µg/mL (≈ 0.177 µM)				
C[C@@H](C[C@H]1CO[C@H](/C=C/C=C/c2ccc(C(F)(F)F)cc2)OC1)[C@](O)(Cn1cncn1)c1ccc(F)cc1F.O=C(O)C(=O)O	0.016 µg/mL	1 µg/mL	0.125 µg/mL	0.5 µg/mL	0.125 µg/mL	0.125 µg/mL	0.5 µg/mL	≤ 0.008 µg/mL	0.031 µg/mL	0.063 µg/mL	0.016 µg/mL	0.016 µg/mL		Non-toxic	21 days	21 days
C[C@@H](S[C@H]1CO[C@H](/C=C/c2ccc(C(F)(F)F)cc2)OC1)[C@](O)(Cn1cncn1)c1ccc(F)cc1F	0.016 µg/mL (≈ 0.0295 µM)	1 µg/mL (≈ 1.85 µM)	0.25 µg/mL (≈ 0.462 µM)	2 µg/mL (≈ 3.69 µM)	0.25 µg/mL (≈ 0.462 µM)	0.031 µg/mL (≈ 0.0572 µM)	1 µg/mL (≈ 1.85 µM)	0.016 µg/mL (≈ 0.0295 µM)	0.031 µg/mL (≈ 0.0572 µM)	0.25 µg/mL (≈ 0.462 µM)	0.125 µg/mL (≈ 0.231 µM)	0.063 µg/mL (≈ 0.116 µM)				
C[C@@H](S[C@H]1CO[C@H](/C=C/C=C/c2ccc(C(F)(F)F)cc2)OC1)[C@](O)(Cn1cncn1)c1ccc(F)cc1F.O=C(O)C(=O)O	0.016 µg/mL	1 µg/mL	0.25 µg/mL	1 µg/mL	0.25 µg/mL	0.125 µg/mL	0.5 µg/mL	0.016 µg/mL	0.063 µg/mL	0.25 µg/mL	0.125 µg/mL	0.125 µg/mL				
C[C@@H](S[C@H]1CO[C@H](c2ccc(C(F)(F)F)cc2)OC1)[C@](O)(Cn1cncn1)c1ccc(F)cc1F	0.031 µg/mL (≈ 0.0601 µM)	1 µg/mL (≈ 1.94 µM)	1 µg/mL (≈ 1.94 µM)	1 µg/mL (≈ 1.94 µM)	1 µg/mL (≈ 1.94 µM)	0.5 µg/mL (≈ 0.97 µM)	2 µg/mL (≈ 3.88 µM)	≤ 0.008 µg/mL	0.031 µg/mL (≈ 0.0601 µM)	0.25 µg/mL (≈ 0.485 µM)	0.063 µg/mL (≈ 0.122 µM)	0.016 µg/mL (≈ 0.031 µM)				
